TAG inh = reduces triacylglycerol accumulation in H9c2 cells; inhibition, % at 12.5 µM; Nile Red lipid (TAG) fluorescence; cells loaded with 200 µM oleic acid; hit rate 0.66% among 230,000;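 active = pattern-corrected inhibition of lipid staining of at least 50% with the nuclear-stain viability signal not falling by more than 50%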;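 also: 0% = DMSO wells and 100% = triacsin C control wells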
Jurkat NFkB inh = inhibitors of the PMA/ionomycin-induced NF-kB reporter in Jurkat cells | PMA/ionomycin-induced NF-kB luciferase reporter, luminescence | inhibition, % at 4 µM | hit rate 0.53% among 330,000; in the data active = inhibition above about 50%
APP 5UTR inh = APP translation inhibition | inhibition, % at 2 µM | SH-SY5Y APP 5'UTR-luciferase reporter, luminescence | hit rate 0.82% among 190,000;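 active = inhibition above a set limit, derived from the sample mean plus 3 SD, cut at about 45% in these data; inconclusive = one replicate passes the limit while the other fails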
697 NFkB inh = lowers PMA/ionomycin-induced NF-kB signal in 697 B cells; 697 B-cell NF-kB luciferase reporter, 16 h; inhibition, % at 4 µM; hit rate 0.33% among 330,000; AID 435022; in the data active = inhibition above about 35%
Lipid droplet = modulators of hepatic lipid droplet formation; AML12 mouse hepatocytes, oleate lipid droplets, BODIPY imaging; inhibition, % at 6.5 µM; hit rate 0.4% among 240,000;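 active = lipid droplet intensity inhibited by at least 50%, with more than 500 cells counted; inconclusive = wells with under 300 cells, treated as cytotoxic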
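Assay system: AML12 mouse liver cells | Compound dosing: One dose, 6.5 µM compound | Read-out basis: Droplet intensity reduction, % inhibition | Measured by: Fluorescence imaging, 20x objective, two fields per well | Schedule: Overnight treatment with compound plus oleate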
aSyn UTR inh = MLPCN primary screen, SNCA 5' untranslated region; alpha-synuclein 5'UTR reporter, inhibitor activity; inhibition, % (tested at 7.5 µM); hit rate 0.82% among 300,000; in the data active = inhibition above about 60%; inconclusive = no clear call, values can overlap the other calls;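 also: H4 neuroglioblastoma cells stably carrying SNCA 5'UTR luciferase fusion; 0% = DMSO wells and 100% = positive control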
Active calls of the source: *; ? = inconclusive; / = no result shown. Most compounds without a hit are left out; they make up all but 1.9% or so of the library.

SMILES	TAG inh	Jurkat NFkB inh	APP 5UTR inh	697 NFkB inh	Lipid droplet	aSyn UTR inh
CCOc1ccc(/C=N/Nc2ccc(C(F)(F)F)cc2[N+](=O)[O-])cc1O	/	2	-45	8	74*	7
Cc1cc(C)c(C(=O)COC(=O)c2cccc(S(=O)(=O)N3CCOCC3)c2)cc1C	8	/	/	/	/	/
Cc1c(C)n(CCCN(C)C)c2ncnc(Nc3ccc(F)cc3)c12	/	-1	/	-3	4	-16
CCn1c(=O)cc(SCC(=O)N2CCN(Cc3ccc4c(c3)OCO4)CC2)c2ccccc21	/	9	-7	30	/	5
COc1cccc(Nc2nc(-c3ccc4c(c3)OCCO4)cs2)c1	5	-24	-162	-174	/	-227
Clc1cccc(Nc2ncnc3ccc(Br)cc23)c1	/	8	-8	-30	/	-51
C=C(C(=O)c1ccccc1)C(C)C(=C)C(=O)c1ccccc1	55*	/	41	/	-7	-149
CCOc1ccc2[nH]c(C(=O)N/N=C/c3ccc(OC)cc3)cc2c1	/	47	/	-9	-202	76*
Cc1ccc(C)c(Cn2c(O)c(N=NC(=S)Nc3ccccc3F)c3ccccc32)c1	40	19	14	-10	14	72*
COc1cccc(COC(=O)C(Cc2ccccc2)NC(=O)c2ccco2)c1 (stereo unspecified)	-11	/	/	/	/	/
Cc1ccc(NC(=O)c2ccc(N/N=C/c3cccc(O)c3)c([N+](=O)[O-])c2)cc1	60*	0	-9	-7	/	?
COC(=O)c1ccc(Nc2cc(C)nc3ccccc23)cc1	10	40	/	-33	-5	65*
O=C(CSc1nc(-c2ccccc2)c(-c2ccccc2)o1)NCCCO	/	-13	/	-9	-1	-4
COc1cc2cc(C(=O)N/N=C/c3ccccc3Cl)[nH]c2cc1OC	/	23	/	22	16	2
Cc1onc(-c2ccccc2)c1C(=O)NC(=S)NNC(=O)c1ccccc1O	/	12	-8	-17	12	63*
CCNC(=O)C1CCCN(C(=O)Cc2ccc3ccccc3c2)CC1 (stereo unspecified)	-5	/	/	/	/	/
CN(C)S(=O)(=O)c1cccc(-c2csc(N/N=C/c3ccco3)n2)c1	-2	-6	/	-3	3	-24
Cc1ccc(OCC(=O)N(Cc2nnc(-c3ccccc3Cl)o2)C2CC2)cc1C	-1	-10	/	7	/	/
Cn1c(CC(=O)Nc2ccccc2F)nnc1SCC(=O)Nc1ccccc1Br	/	4	/	-4	-7	-5
C/C(=N\NC(=O)c1cc(-c2cccnc2)nc2ccccc12)c1ccccc1O	/	23	56*	-31	-3	86*
COc1ccc(-c2nn(-c3ccccc3)cc2/C=N/NC(N)=S)cc1OC	/	/	95*	/	-62	90*
CCNc1oc(-c2ccc(OC)cc2)nc1S(=O)(=O)c1ccc(Br)cc1	/	10	49*	5	6	-28
Cc1ccc(CNC(=O)c2ccc(N3CCCC3=O)cc2)cc1	/	-3	2	7	/	-21
Cc1nc2ncccn2c1-c1csc(Nc2ccccc2)n1	/	-8	6	2	12	-16
Cc1ccc(C(=O)c2coc3cc([N+](=O)[O-])c(O)c([N+](=O)[O-])c23)cc1	/	3	14	3	5	-4
SMILES	TAG inh	Jurkat NFkB inh	APP 5UTR inh	697 NFkB inh	Lipid droplet	aSyn UTR inh
CCCOc1ccc(C(=O)NNC(=S)NC(=O)CC)cc1	/	2	-2	-31	/	85*
CC(C)C[C@@H](CN=[N+]=[N-])N1CCN(Cc2ccccc2)CCC1=O	10	-6	/	-31	-2	7
CC(=O)NC(c1cccc([N+](=O)[O-])c1)c1ccc2cccnc2c1O (stereo unspecified)	/	49	/	-21	-35	123*
CCOC(=O)C1(C)CCN1C(=O)c1ccc(OC)c(F)c1 (stereo unspecified)	6	/	/	/	/	/
COc1ccc(NC(=O)c2cc([N+](=O)[O-])ccc2O)cc1	-31	16	12	-33	-7	85*
O=C(CCN1CCN(c2ccccc2)CC1)N/N=C/c1ccccc1O	-5	13	17	-1	1	71*
Cc1ccc2c(c1)sc(=NC(=O)C1CC1)n2C	-11	-74	/	-55	0	-45
CCn1cc(/C=C(\NC(=O)c2ccccc2OC)C(=O)NCCN2CCOCC2)c2ccccc21	8	/	/	/	/	/
CC1C(=O)C(C)C(c2ccc(Cl)cc2)NC1c1ccc(Cl)cc1 (stereo unspecified)	-4	0	/	-15	/	68*
CCn1c2ccccc2c2cc(CNCc3ccc(OC)cc3OC)ccc21	-3	25	25	-5	4	63*
COc1ccc(/C=N/NC(=O)c2cc(-c3ccc(C)cc3C)nc3ccccc23)cc1COC(C)=O	6	-6	16	8	/	-12
Cc1ccc(CNC(=O)CCNC(=O)c2ccco2)cc1	3	3	0	5	/	-21
Brc1ccc(C2C3=C(Nc4ncnn42)c2ccccc2OC3c2ccncc2)cc1 (stereo unspecified)	/	-1	8	-20	-9	71*
O=C(O)CCN1C(=O)/C(=C\c2ccncc2)SC1=S	18	0	-15	8	6	-57
c1ccc(OCc2nc3ccccc3s2)cc1	-14	-148	-126	-169	1	-123
O=C(Nc1ccn(CCCN2CCC(N3CCOCC3)CC2)c(=O)n1)OCc1ccccc1	6	/	/	/	/	/
CCOc1ccc(Nc2nc(N)c3ccccc3n2)cc1	/	-55	/	-159	/	102*
O=[N+]([O-])c1ccc(/C=N/n2cnc3ccccc32)s1	/	-3	6	-1	12	68*
CC(OC(=O)c1ccc2ncsc2c1)C(=O)N(C)C1CCCCC1 (stereo unspecified)	-47	-3	/	-12	/	/
COc1cc(C(=O)Oc2ccccc2/C=N/NC(=O)c2ccc(C)c(Cl)c2)cc(OC)c1OC	/	28	50*	-34	-4	84*
O=C(Nc1ccc2c(c1)OCCO2)c1cccc2nc3ccccc3nc12	-58	2	46*	-5	/	?
COc1cc(/C=C\C(=O)NCc2ccc3[nH]c(C)cc3c2)cc(OC)c1OC	41	2	3	9	6	6
O=c1c(Cl)c(Cl)cnn1-c1ccccc1	72*	/	96*	/	-20	-29
COc1ccc(C2C(C#N)=C(N)Oc3cc(O)ccc32)cc1OC (stereo unspecified)	1	1	-2	-22	/	-11
COc1ccc(Nc2ncnc3c2c(C)c(C)n3CCO)cc1	/	-98	/	-113	1	-58
CCOC(=O)c1c(C)[nH]c(C(=O)Nc2ccc(NC(C)=O)cc2)c1C	4	1	13	23	19	89*
CN1C(=O)C(C)(C)c2cc(S(=O)(=O)N3CCN(c4ccccc4)CC3)ccc21	-1	-12	/	-3	-6	10
CN(c1ccccc1C(=O)Nc1ccccc1-c1ccccc1)S(C)(=O)=O	2	-10	/	-4	-1	8
O=C(Nc1cccc(NC(=O)c2cccs2)c1)c1ccc([N+](=O)[O-])o1	61*	27	/	6	-7	-69
CC(=O)N(Cc1ccc(F)cc1)C1=C(NCc2ccccc2)C(=O)c2ccccc2C1=O	162	/	65*	/	3	92*

Screening data deposited in PubChem by several laboratories.
